Laboratory results published in ChEMBL document CHEMBL1143019, “Hybrid molecules of estrone: new compounds with potential antibacterial, antifungal, and antiproliferative activities” (2007).
≈ marks a conversion by molar mass, not a printed value.

Key:
[1] = system: Nakaseomyces glabratus; experiment: Antifungal activity against Candida glabrata 20/I after 48 hrs; type: functional
Outline: (§1)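 Modified NCCLS M27-A broth microdilution with clinical isolates subcultured on Sabouraud dextrose agar. Suspensions diluted 1:50 in RPMI 1640 to give a final inoculum of 0.5–2.5×10³ CFU/mL for yeasts or 0.5–5×10⁴ CFU/mL for molds. The RPMI had L-glutamine, no bicarbonate, and 0.165 M MOPS to pH 7.0. Twofold dilutions from 250 to 0.49. Plates held at 35 °C, humid, without agitation. MIC is the lowest concentration giving ≥80% inhibition versus drug-free control, read at 24 and 48 h.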

[2] = system: Candida albicans; experiment: Antifungal activity against Candida albicans ATCC 44859 after 24 hrs; type: functional; details: ATCC 44859, 24 h; outline: as §1
[3] = system: Lichtheimia corymbifera; experiment: Antifungal activity against Absidia corymbifera 272 after 24 hrs; type: functional; outline: as §1
[4] = system: Trichosporon beigelii; experiment: Antifungal activity against Trichosporon beigelii 1188 after 48 hrs; type: functional; outline: as §1
[5] = system: Candida albicans; experiment: Antifungal activity against Candida albicans ATCC 44859 after 48 hrs; type: functional; details: ATCC 44859, 48 h; outline: as §1
[6] = system: Trichosporon beigelii; experiment: Antifungal activity against Trichosporon beigelii 1188 after 24 hrs; type: functional; outline: as §1
[7] = system: Lichtheimia corymbifera; experiment: Antifungal activity against Absidia corymbifera 272 after 48 hrs; type: functional; outline: as §1
[8] = system: Candida tropicalis; experiment: Antifungal activity against Candida tropicalis 156 after 48 hrs; type: functional; outline: as §1
[9] = system: Aspergillus fumigatus; experiment: Antifungal activity against Aspergillus fumigatus 231 after 24 hrs; type: functional; outline: as §1
[10] = system: Pichia kudriavzevii; experiment: Antifungal activity against Candida krusei E28 after 24 hrs; type: functional; outline: as §1
[11] = system: Candida tropicalis; experiment: Antifungal activity against Candida tropicalis 156 after 24 hrs; type: functional; outline: as §1
[12] = system: Aspergillus fumigatus; experiment: Antifungal activity against Aspergillus fumigatus 231 after 48 hrs; type: functional; outline: as §1
[13] = system: Trichophyton benhamiae; experiment: Antifungal activity against Trichophyton mentagrophytes 445 after 120 hrs; type: functional, Arthroderma benhamiae
Outline: (§2)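 Same modified M27-A microdilution with the mold inoculum of 0.5–5×10⁴ CFU/mL. Medium was RPMI 1640 with L-glutamine, no bicarbonate, and 0.165 M MOPS at pH 7.0. Twofold dilutions from 250 to 0.49. Incubated at 35 °C in a humid atmosphere.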

[14] = system: Pichia kudriavzevii; experiment: Antifungal activity against Candida krusei E28 after 48 hrs; type: functional; outline: as §1
[15] = system: Nakaseomyces glabratus; experiment: Antifungal activity against Candida glabrata 20/I after 24 hrs; type: functional; outline: as §1
[16] = system: Mycobacterium kansasii; experiment: Antimicrobial activity against Mycobacterium kansasii My 6509/96 after 7 days; type: functional; details: 168 h
Outline: (§3)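 Run in Šula semisynthetic liquid medium containing bovine serum. Compounds added as DMSO solutions at final concentrations of […]. Each strain was also inoculated onto Löwenstein–Jensen medium to control inoculum sterility and growth.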

[17] = system: Mycobacterium tuberculosis; experiment: Antimicrobial activity against Mycobacterium tuberculosis My 331/88 after 21 days; type: functional; details: 504 h
[18] = system: Mycobacterium kansasii; experiment: Antimicrobial activity against Mycobacterium kansasii My 6509/96 after 14 days; type: functional; details: 336 h; outline: as §3
[19] = system: Mycobacterium kansasii; experiment: Antimicrobial activity against Mycobacterium kansasii My 6509/96 after 21 days; type: functional; details: 504 h; outline: as §3
[20] = system: K562; experiment: Antiproliferative activity against human K562 cells after 72 hrs; type: functional; details: K562, 72 h
Outline: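 About 10,000 suspension cells per well in RPMI 1640 with 10% heat-inactivated FBS and penicillin/streptomycin, without HEPES. Exposed to 10 concentrations for 72 h at 37 °C in humidified 5% CO₂. Wells diluted 1:50 in CASYTON and counted electronically, each result the mean of three successive counts. GI50 is where the concentration–response curve crosses 50% of control cell count.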

[21] = system: Mycobacterium tuberculosis; experiment: Antimicrobial activity against Mycobacterium tuberculosis My 331/88 after 14 days; type: functional; details: 336 h
[22] = system: HeLa; experiment: Cytotoxicity against human HeLa cells after 72 hrs; type: functional; details: for CC50: Homo sapiens, HeLa, 72 h
Outline: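 About 10,000 cells per well in RPMI 1640 were preincubated 48 h without compound. The 10 test concentrations were then applied onto the monolayers and incubated 72 h at 37 °C in humidified 5% CO₂. Monolayers fixed with glutaraldehyde, stained with 0.05% methylene blue, and eluted with 0.33 N HCl; optical density measured at 630 nm.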

[23] = system: Mycobacterium kansasii; experiment: Antimicrobial activity against Mycobacterium kansasii My 235/80 after 7 days; type: functional; details: 168 h; outline: as §3
[24] = system: Mycobacterium kansasii; experiment: Antimicrobial activity against Mycobacterium kansasii My 235/80 after 21 days; type: functional; details: 504 h; outline: as §3
[25] = system: Mycobacterium kansasii; experiment: Antimicrobial activity against Mycobacterium kansasii My 235/80 after 14 days; type: functional; details: 336 h; outline: as §3
[26] = system: Mycobacterium avium; experiment: Antimicrobial activity against Mycobacterium avium My 330/88 after 14 days; type: functional; details: 336 h
[27] = system: Mycobacterium avium; experiment: Antimicrobial activity against Mycobacterium avium My 330/88 after 21 days; type: functional; details: 504 h
[28] = system: L929; experiment: Antiproliferative activity against mouse L929 cells after 72 hrs; type: functional; details: L929, 72 h
Outline: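 About 10,000 adherent cells per well in RPMI 1640 with 10% heat-inactivated FBS and penicillin/streptomycin, without HEPES. Exposed to 10 concentrations for 72 h at 37 °C in humidified 5% CO₂. Monolayers fixed with glutaraldehyde, stained 15 min with 0.05% methylene blue, and eluted with 0.33 N HCl; OD read at 630 nm. GI50 derived from dose–response curves relative to control.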

[29] = system: Trichophyton benhamiae; experiment: Antifungal activity against Trichophyton mentagrophytes 445 after 72 hrs; type: functional, Arthroderma benhamiae; outline: as §2

| Compound | MIC [1] [µM] | MIC [2] [µM] | MIC [3] [µM] | MIC [4] [µM] | MIC [5] [µM] | MIC [6] [µM] | MIC [7] [µM] | MIC [16] [µM] | MIC [17] [µM] | MIC [18] [µM] | MIC [19] [µM] | GI50 [20] [µg/mL] | MIC [21] [µM] | CC10 [22] [µg/mL] | CC50 [22] [µg/mL] | MIC [23] [µM] | MIC [24] [µM] | MIC [25] [µM] | MIC [26] [µM] | GI50 [28] [µg/mL] | also measured |
| --- | --- | --- | --- | --- | --- | --- | --- | --- | --- | --- | --- | --- | --- | --- | --- | --- | --- | --- | --- | --- | --- |
| OC(Cn1cncn1)(Cn1cncn1)c1ccc(F)cc1F [FLUCONAZOLE] | 52.2 (≈ 16 µg/mL) | 0.8 (≈ 0.245 µg/mL) | > 250 | 6.5 (≈ 1.99 µg/mL) | 1.6 (≈ 0.49 µg/mL) | 3.3 (≈ 1.01 µg/mL) | > 250 | – | – | – | – | – | – | – | – | – | – | – | – | – | MIC [8]: > 250 µM; MIC [9]: > 250 µM; MIC [10]: 52.2 µM (≈ 16 µg/mL); MIC [11]: 1.6 µM (≈ 0.49 µg/mL); MIC [12]: > 250 µM; MIC [13]: 52.2 µM (≈ 16 µg/mL); MIC [14]: 104 µM (≈ 32 µg/mL); MIC [15]: 13.1 µM (≈ 4.01 µg/mL) |
| Sc1nnnn1-c1ccc(Cl)c(Cl)c1 | – | – | – | – | – | – | – | 250 (≈ 61.8 µg/mL) | 250 (≈ 61.8 µg/mL) | 500 (≈ 124 µg/mL) | 500 (≈ 124 µg/mL) | 31 (≈ 125 µM) | 250 (≈ 61.8 µg/mL) | 18.1 (≈ 73.2 µM) | 33.3 (≈ 135 µM) | 500 (≈ 124 µg/mL) | 500 (≈ 124 µg/mL) | 500 (≈ 124 µg/mL) | > 250 | 33.4 (≈ 135 µM) | MIC [27]: > 500 µM |
| C[C@]12CC[C@@H]3c4ccc(OCCCCCCCSc5nnnn5-c5ccc(Cl)c(Cl)c5)cc4CC[C@H]3[C@@H]1CCC2=O | > 250 | > 250 | > 250 | > 250 | > 250 | > 250 | > 250 | – | > 500 | – | > 500 | > 50 | – | 50 (≈ 81.5 µM) | > 50 | – | > 500 | > 500 | – | > 50 | MIC [29]: > 250 µM; MIC [8]: > 250 µM; MIC [9]: 250 µM (≈ 153 µg/mL); MIC [10]: > 250 µM; MIC [11]: > 250 µM; MIC [12]: > 250 µM; MIC [13]: > 250 µM; MIC [14]: > 250 µM; MIC [15]: > 250 µM |
| Sc1nnnn1-c1ccccc1 | – | – | – | – | – | – | – | > 500 | > 500 | > 500 | > 500 | > 50 | > 500 | 40 (≈ 224 µM) | > 50 | > 500 | > 500 | > 500 | > 500 | > 50 | MIC [27]: > 500 µM |
| Cc1ccc(-n2nnnc2SCc2ccccc2)cc1 | > 250 | > 250 | > 250 | > 250 | > 250 | > 250 | > 250 | 16 (≈ 4.52 µg/mL) | 125 (≈ 35.3 µg/mL) | 32 (≈ 9.04 µg/mL) | 250 (≈ 70.6 µg/mL) | 24.3 (≈ 86.1 µM) | 32 (≈ 9.04 µg/mL) | 4 (≈ 14.2 µM) | 19.7 (≈ 69.8 µM) | 16 (≈ 4.52 µg/mL) | 250 (≈ 70.6 µg/mL) | 32 (≈ 9.04 µg/mL) | 62.5 (≈ 17.6 µg/mL) | 12.5 (≈ 44.3 µM) | MIC [29]: 31.3 µM (≈ 8.84 µg/mL); MIC [8]: > 250 µM; MIC [9]: 62.5 µM (≈ 17.6 µg/mL); MIC [10]: > 250 µM; MIC [11]: > 250 µM; MIC [12]: 250 µM (≈ 70.6 µg/mL); MIC [13]: 62.5 µM (≈ 17.6 µg/mL); MIC [14]: > 250 µM; MIC [15]: > 250 µM |
| NNC(=O)c1ccncc1 [ISONIAZID] | – | – | – | – | – | – | – | 4 (≈ 0.549 µg/mL) | 1 (≈ 0.137 µg/mL) | 4 (≈ 0.549 µg/mL) | 8 (≈ 1.1 µg/mL) | – | 0.5 (≈ 0.0686 µg/mL) | – | – | > 250 | > 250 | > 250 | > 250 | – | MIC [27]: > 250 µM |
